The text below walks through data of ChEMBL document CHEMBL3098046, “Fragment-based discovery of 6-azaindazoles as inhibitors of bacterial DNA ligase” (ACS Med Chem Lett, 2013).

In data set [1] the test system is Pseudomonas aeruginosa. In words: Antibacterial activity against Pseudomonas aeruginosa PAO322 after 18 to 24 hrs by broth microdilution method. Format: functional.
For data set [2], the system named is Klebsiella pneumoniae. In words: Antibacterial activity against TolC deficient Klebsiella pneumoniae 1161486a after 18 to 24 hrs by broth microdilution method. The data set is classed as functional. Background: Dilution methods test growth across graded concentrations, often in twofold steps.
Data set [3] has as its system Escherichia coli. The data set is described as follows: Antibacterial activity against TolC deficient Escherichia coli 7623 after 18 to 24 hrs by broth microdilution method. The data set is classed as functional.
Data set [4] has as its system Haemophilus influenzae. In words: Antibacterial activity against AcrB deficient Haemophilus influenzae H128 after 18 to 24 hrs by broth microdilution method. The data set is classed as functional.
Data set [5] concerns Acinetobacter baumannii. The data set is described as follows: Antibacterial activity against Acinetobacter baumannii BM4454 after 18 to 24 hrs by broth microdilution method. The data set is classed as functional.
For data set [6], the system named is Pseudomonas aeruginosa. The data set is described as follows: Antibacterial activity against Pseudomonas aeruginosa PAO(MV) after 18 to 24 hrs by broth microdilution method. The data set is classed as functional.
The subject of data set [7] is Klebsiella pneumoniae. In words: Antibacterial activity against Klebsiella pneumoniae 1161486 after 18 to 24 hrs by broth microdilution method. Format: functional.
Data set [8] concerns Escherichia coli. The data set is described as follows: Antibacterial activity against Escherichia coli 7623 after 18 to 24 hrs by broth microdilution method. Format: functional.
In data set [9] the test system is Haemophilus influenzae. The data set is described as follows: Antibacterial activity against Haemophilus influenzae H128 after 18 to 24 hrs by broth microdilution method. Format: functional.
Data set [10] concerns Streptococcus pyogenes. In words: Antibacterial activity against Streptococcus pyogenes 1307006P after 18 to 24 hrs by broth microdilution method. The data set is classed as functional.
Data set [11] deals with Streptococcus pneumoniae. The data set is described as follows: Antibacterial activity against Streptococcus pneumoniae 1629 after 18 to 24 hrs by broth microdilution method. Format: functional.
Data set [12] relates to Staphylococcus aureus. The data set is described as follows: Antibacterial activity against Staphylococcus aureus Oxford after 18 to 24 hrs by broth microdilution method. Format: functional.
Data set [13] addresses T1, DNA ligase (Staphylococcus aureus, UniProt Q9AIU7). In words: Binding affinity to C-terminal 6xHis-tagged Staphylococcus aureus DNA ligase (1 to 312) expressed in Escherichia coli BL21 (DE3) by ITC assay. A general note: In ITC the heat of successive injections is recorded.
The target in data set [14] is T1, DNA ligase. In words: Inhibition of C-terminal 6xHis-tagged full length recombinant Staphylococcus aureus DNA ligase (1 to 312) expressed in Escherichia coli BL21 (DE3) using oligonucleotide as substrate after 10 mins by TR-FRET assay. In general terms: In TR-FRET formats the signal depends on donor and acceptor labels being close together.
Data set [15] can be described thus: Solubility of the compound. Format: physicochemical.
The subject of data set [16] is L5178Y. The data set is described as follows: Cytotoxicity against TK +/- expressing mouse L5178Y cells. The data set is classed as cell-based. The procedure, abridged: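 Mouse lymphoma cell line (described as lung lymphoma) used for general cytotoxicity, tested up to a highest concentration of 100 μM.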
Data set [17] can be described thus: Inhibition of Escherichia coli LigA.
The test system of data set [18] is Escherichia coli. In words: Antibacterial activity against TolC deficient Escherichia coli TOP10 expressing LigA R518H mutant by broth microdilution method. The data set is classed as functional.
The test system of data set [19] is Escherichia coli. The data set is described as follows: Antibacterial activity against TolC deficient Escherichia coli TOP10 expressing LigA R150S mutant by broth microdilution method. The data set is classed as functional.
The test system of data set [20] is Escherichia coli. In words: Antibacterial activity against TolC deficient Escherichia coli TOP10 expressing LigA G180E mutant by broth microdilution method. The data set is classed as functional.
Data set [21] relates to Escherichia coli. The data set is described as follows: Antibacterial activity against TolC deficient Escherichia coli TOP10 by broth microdilution method. Format: functional.
Data set [22] concerns Staphylococcus aureus. The data set is described as follows: Antibacterial activity against Staphylococcus aureus RN4220 expressing pYH4-YerG/LigA by broth microdilution method in presence of anhydrotetracycline. Format: functional.
Data set [23] concerns Staphylococcus aureus. The data set is described as follows: Antibacterial activity against Staphylococcus aureus RN4220 expressing pYH4-YerG/LigA by broth microdilution method in absence of anhydrotetracycline. Format: functional.
Data set [24] deals with Staphylococcus aureus. The data set is described as follows: Antibacterial activity against Staphylococcus aureus RN4220 expressing pYH4 by broth microdilution method in presence of anhydrotetracycline. The data set is classed as functional.
For data set [25], the system named is Staphylococcus aureus. The data set is described as follows: Antibacterial activity against Staphylococcus aureus RN4220 expressing pYH4 by broth microdilution method in absence of anhydrotetracycline. The data set is classed as functional.
The test system of data set [26] is Acinetobacter baumannii. In words: Antibacterial activity against Acinetobacter baumannii BM4652 expressing efflux transporter mutant after 18 to 24 hrs by broth microdilution method.

Values after ≈ are worked out from the molar mass of the structure shown.

T1 sequence (Q9AIU7 whole entry): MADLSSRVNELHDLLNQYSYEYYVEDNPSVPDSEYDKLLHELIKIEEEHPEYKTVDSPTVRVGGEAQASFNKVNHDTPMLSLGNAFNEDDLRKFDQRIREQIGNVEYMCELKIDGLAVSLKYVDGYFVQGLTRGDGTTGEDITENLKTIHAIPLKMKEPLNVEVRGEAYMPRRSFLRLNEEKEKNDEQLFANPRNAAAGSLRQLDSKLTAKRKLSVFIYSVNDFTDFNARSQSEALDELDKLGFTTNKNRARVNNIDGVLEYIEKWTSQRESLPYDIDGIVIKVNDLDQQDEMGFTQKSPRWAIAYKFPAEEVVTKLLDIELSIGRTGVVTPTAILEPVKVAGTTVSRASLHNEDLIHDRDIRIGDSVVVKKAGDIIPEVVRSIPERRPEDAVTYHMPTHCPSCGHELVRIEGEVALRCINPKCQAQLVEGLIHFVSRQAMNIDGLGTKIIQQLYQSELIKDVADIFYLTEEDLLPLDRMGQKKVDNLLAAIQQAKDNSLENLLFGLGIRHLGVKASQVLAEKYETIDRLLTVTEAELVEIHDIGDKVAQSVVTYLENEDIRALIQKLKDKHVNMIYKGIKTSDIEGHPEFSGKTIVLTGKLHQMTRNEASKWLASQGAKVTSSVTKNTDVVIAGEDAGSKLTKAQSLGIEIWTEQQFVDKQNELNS

Turning to `Nc1nc(OCC2CCC2)nc2c1ncn2[C@@H]1O[C@H](CF)[C@@H](O)[C@H]1O`, the MIC in data set [1] was 64 µg/mL (≈ 181 µM); in data set [2], 8 µg/mL (≈ 22.6 µM); in data set [3], 8 µg/mL (≈ 22.6 µM); in data set [4], 2 µg/mL (≈ 5.66 µM); in [5] it was > 128 µg/mL; in data set [6], > 128 µg/mL. Besides, the MIC in data set [7] was > 128 µg/mL; in [8], > 128 µg/mL; in data set [9], 16 µg/mL (≈ 45.3 µM); in data set [10] it was 8 µg/mL (≈ 22.6 µM); in [11], 2 µg/mL (≈ 5.66 µM); in data set [12], 8 µg/mL (≈ 22.6 µM).

What is called Kd is the concentration at which binding is half-saturated. A low value points to a tighter complex. `Clc1cncc(-c2nnc[nH]2)n1`: in data set [13], the affinity, expressed as Kd, was 38 µM.

One may read the IC50 as the concentration at which inhibition is half-maximal. Turning to `Clc1cccc(-c2nc[nH]n2)n1`, the Kd in data set [13] is 10 µM. Further, the IC50 in [14] stood at 17 µM.

Turning to `c1ccc(-c2nnc[nH]2)nc1`, the IC50 in [14] worked out at 300 µM.

Turning to `COc1cccc(-c2nnc[nH]2)n1`, in data set [14], the IC50 was determined as 130 µM.

For the molecule `Cc1cccc(-c2nnc[nH]2)n1`, the IC50 in data set [14] amounted to 140 µM.

Regarding `c1cc(-c2nnc[nH]2)nc(C2CCC2)c1`, the IC50 in data set [14] is 53 µM.

With `CC(F)(F)c1cccc(-c2nnc[nH]2)n1`, the IC50 in data set [14] was 21 µM.

With `FC(F)(F)c1cccc(-c2nc[nH]n2)n1`, the IC50 in data set [14] amounted to 16 µM.

As usually defined, the solubility is the dissolved amount per volume that the medium holds. Higher therefore signals a readily soluble substance. In the case of `FC(F)(F)c1cccc(-c2n[nH]c3cnccc23)n1`, the IC50 in data set [14] was determined as 0.22 µM. The molecule also displayed a solubility in [15] of 12 µg/mL (≈ 45.4 µM).

For `OCCNc1cc(-c2n[nH]c3cnccc23)nc(C(F)(F)F)c1`, the IC50 in [16] stood at 16 µg/mL (≈ 49.5 µM); in data set [14], 0.23 µM. In addition, the MIC is > 128 µg/mL in data set [1]; > 128 µg/mL in [2]; 128 µg/mL (≈ 396 µM) in data set [3]; 8 µg/mL (≈ 24.7 µM) in [4]; > 128 µg/mL in data set [5]; > 128 µg/mL in [6]. The MIC in data set [7] was > 128 µg/mL; in data set [8], > 128 µg/mL; in data set [9] it was 128 µg/mL (≈ 396 µM); in data set [10] it was 128 µg/mL (≈ 396 µM); in data set [11], 64 µg/mL (≈ 198 µM); in data set [12], 8 µg/mL (≈ 24.7 µM). This molecule also returned a solubility in data set [15] of 113 µg/mL (≈ 350 µM).

For `OCCNc1cc(C(F)(F)F)nc(-c2n[nH]c3cnccc23)n1`, the results for the IC50 in [17], in [16] and in [14] were 0.097 µM, > 36 µg/mL and 0.015 µM, respectively. The MIC in data set [18] was found to be 64 µg/mL (≈ 197 µM); in data set [19], 64 µg/mL (≈ 197 µM); in [20], 64 µg/mL (≈ 197 µM); in [21], 8 µg/mL (≈ 24.7 µM); in data set [22], 128 µg/mL; in [23], 16 µg/mL (≈ 49.3 µM). For the same molecule, the MIC in data set [24] came to 8 µg/mL; in [25] it was 8 µg/mL (≈ 24.7 µM); in data set [1] it was 32 µg/mL (≈ 98.7 µM); in data set [2] it was 32 µg/mL (≈ 98.7 µM); in data set [3], 16 µg/mL (≈ 49.3 µM); in data set [4], 1 µg/mL (≈ 3.08 µM). The MIC was > 128 µg/mL in data set [5]; > 128 µg/mL in data set [6]; > 128 µg/mL in data set [7]; > 128 µg/mL in [8]; 16 µg/mL (≈ 49.3 µM) in data set [9]; 8 µg/mL (≈ 24.7 µM) in [10]. For the same molecule, the MIC in [11] came to 2 µg/mL (≈ 6.17 µM); in data set [12], 4 µg/mL (≈ 12.3 µM); in data set [26] it was 32 µg/mL (≈ 98.7 µM). The molecule further returned a Kd in data set [13] of 0.025 µM.
